Laboratory results taken from ChEMBL document CHEMBL1152494, “Synthesis of some new 1,3,4-thiadiazol-2-ylmethyl-1,2,4-triazole derivatives and investigation of their antimicrobial activities” (2009).
The source made the active and inactive calls. The rule behind the calls is not given here.

Assays:
Assay type in all cases: functional
[1] = system: Yersinia pseudotuberculosis; assay: Antimicrobial activity against Yersinia pseudotuberculosis ATCC 911 after 18 hrs by agar-well diffusion assay
In short: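 Bacteria were suspended in Mueller Hinton broth at about 10⁶ cfu/mL and flood-inoculated onto Mueller Hinton agar, then dried. Samples in DMSO went into 5-mm cork-bored wells. Plates were incubated 18 h at 35 °C and the zone of inhibition was read. Ampicillin was the standard, with a DMSO solvent control.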

Escherichia coli = assay: Antimicrobial activity against Escherichia […] after 18 hrs by agar-well diffusion assay
In short: (§1)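 Organisms suspended in Mueller Hinton broth, diluted to about 10⁶ cfu/mL, and flood-inoculated onto Mueller Hinton agar, then dried. Samples dissolved in DMSO were added to 5 mm wells cut in the agar. Plates were incubated 18 h at 35 °C, and inhibition zones were measured. Ampicillin was the standard drug, with a DMSO solvent control.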

Pseudomonas aeruginosa = assay: Antimicrobial activity against Pseudomonas aeruginosa ATCC 27853 after 18 hrs by agar-well diffusion assay; in short: as §1
Enterococcus faecalis = assay: Antimicrobial activity against Enterococcus faecalis ATCC 29212 after 18 hrs by agar-well diffusion assay; in short: as §1
Staphylococcus aureus = assay: Antimicrobial activity against Staphylococcus aureus ATCC […] after 18 hrs by agar-well diffusion assay; in short: as §1
Bacillus cereus = assay: Antimicrobial activity against Bacillus cereus 702 Roma after 18 hrs by agar-well diffusion assay; in short: as §1
Candida tropicalis = assay: Antimicrobial activity against Candida tropicalis ATCC 13803 after 18 hrs by agar-well diffusion assay
In short: (§2)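 Yeast suspended in Mueller Hinton broth at about 10⁶ cfu/mL and flood-inoculated onto Sabouraud dextrose agar, then dried. Samples dissolved in DMSO were placed in 5 mm wells bored in the agar. After 18 h at 35 °C, the zone of inhibition was measured. Fluconazole was the standard drug, with a DMSO solvent control.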

Candida albicans = assay: Antimicrobial activity against Candida albicans ATCC 60193 after 18 hrs by agar-well diffusion assay; in short: as §2

| Structure (SMILES) | inhibition zone (IZ) [1] | inhibition zone (IZ) (Escherichia coli) | inhibition zone (IZ) (Pseudomonas aeruginosa) | inhibition zone (IZ) (Enterococcus faecalis) | inhibition zone (IZ) (Staphylococcus aureus; ATCC 25923) | inhibition zone (IZ) (Bacillus cereus) | inhibition zone (IZ) (Candida tropicalis) | inhibition zone (IZ) (Candida albicans) | inhibition zone (IZ) (Staphylococcus aureus) [mm] |
| --- | --- | --- | --- | --- | --- | --- | --- | --- | --- |
| Cc1ccc(-c2nn(Cc3nn(CNCCN4CCOCC4)c(=S)n3-c3ccccc3)c(=O)n2N)cc1 | inactive | inactive | inactive | inactive | inactive | inactive | inactive | inactive |  |
| Cc1ccc(-c2nn(Cc3nnc(S)n3-c3ccccc3)c(=O)n2/N=C/c2ccc(F)cc2)cc1 | 25 mm | 25 mm | 30 mm | 20 mm |  | 20 mm | inactive | inactive | 28 |
| Cc1ccc(-c2nn(Cc3nnc(Nc4ccc(F)cc4)s3)c(=O)n2N)cc1 | inactive | inactive | inactive | inactive | inactive | inactive | inactive | inactive |  |
| COc1ccc(/C=N/n2c(-c3ccc(C)cc3)nn(Cc3nnc(S)n3-c3ccc(F)cc3)c2=O)cc1 | 30 mm | 30 mm | 35 mm | 24 mm |  | 22 mm | inactive | inactive | 26 |
| CSc1nnc(Cn2nc(-c3ccc(C)cc3)n(N)c2=O)n1-c1ccccc1 | inactive | inactive | inactive | inactive | inactive | inactive | inactive | inactive |  |
| Cc1ccc(-c2nn(Cc3nn(CN4CCN(C)CC4)c(=S)n3-c3ccccc3)c(=O)n2N)cc1 | inactive | inactive | inactive | inactive | inactive | inactive | inactive | inactive |  |
| COc1ccc(-n2c(Cn3nc(-c4ccc(C)cc4)n(N)c3=O)nnc2SC)cc1 | inactive | inactive | inactive | inactive | inactive | inactive | inactive | inactive |  |
| COc1ccc(NC(=S)NNC(=O)Cn2nc(-c3ccc(C)cc3)n(N)c2=O)cc1 | 25 mm | 24 mm | 35 mm | 28 mm |  | 22 mm | inactive | inactive | 28 |
| Cc1ccc(-c2nn(CC(=O)NNC(=S)Nc3ccc(F)cc3)c(=O)n2N)cc1 | 28 mm | 34 mm | 35 mm | 30 mm |  | 22 mm | inactive | inactive | 30 |
| COc1ccc(-n2c(S)nnc2Cn2nc(-c3ccc(C)cc3)n(N)c2=O)cc1 | 22 mm | 28 mm | 30 mm | 25 mm |  | 25 mm | inactive | inactive | 30 |
| Cc1ccc(-c2nn(Cc3nnc(S)n3-c3ccc(F)cc3)c(=O)n2N)cc1 | 26 mm | 30 mm | 35 mm | 30 mm |  | 25 mm | inactive | inactive | 26 |
| Cc1ccc(-c2nn(Cc3nnc(S)n3-c3ccccc3)c(=O)n2N)cc1 | 22 mm | 25 mm | 30 mm | 20 mm |  | 20 mm | inactive | inactive | 24 |
| CCSc1nnc(Cn2nc(-c3ccc(C)cc3)n(N)c2=O)n1-c1ccc(F)cc1 | inactive | inactive | inactive | inactive |  | 9 mm | 6 mm | 6 mm | 8 |
| Cc1ccc(-c2nn(Cc3nnc(S)n3-c3ccc(F)cc3)c(=O)n2/N=C/c2ccc(F)cc2)cc1 | 22 mm | 25 mm | 30 mm | 20 mm |  | 20 mm | inactive | inactive | 24 |
| COc1ccc(Nc2nnc(Cn3nc(-c4ccc(C)cc4)n(N)c3=O)s2)cc1 | 22 mm | 30 mm | >30 mm | 20 mm |  | 23 mm | inactive | inactive | 28 |
